In series [1] the target is T1, Broad substrate specificity ATP-binding cassette transporter ABCG2 (Homo sapiens, UniProt Q9UNQ0).
T1 sequence (Q9UNQ0 whole entry): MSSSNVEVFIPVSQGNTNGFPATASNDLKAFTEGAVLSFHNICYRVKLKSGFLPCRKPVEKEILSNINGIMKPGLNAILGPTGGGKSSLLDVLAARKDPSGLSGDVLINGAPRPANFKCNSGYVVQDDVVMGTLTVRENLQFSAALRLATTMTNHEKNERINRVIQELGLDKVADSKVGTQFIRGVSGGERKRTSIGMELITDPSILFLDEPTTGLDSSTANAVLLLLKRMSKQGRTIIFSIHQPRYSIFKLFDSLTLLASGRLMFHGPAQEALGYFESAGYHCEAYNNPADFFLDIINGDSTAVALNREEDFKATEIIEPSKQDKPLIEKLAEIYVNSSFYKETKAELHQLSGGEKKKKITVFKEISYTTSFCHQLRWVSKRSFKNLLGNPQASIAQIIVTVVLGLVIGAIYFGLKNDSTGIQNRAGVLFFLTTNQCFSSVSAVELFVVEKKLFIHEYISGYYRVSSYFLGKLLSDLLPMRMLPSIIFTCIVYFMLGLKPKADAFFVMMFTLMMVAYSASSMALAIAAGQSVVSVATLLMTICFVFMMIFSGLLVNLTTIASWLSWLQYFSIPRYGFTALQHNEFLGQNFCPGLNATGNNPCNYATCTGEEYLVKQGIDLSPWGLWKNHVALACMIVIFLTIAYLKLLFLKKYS
Put plainly: Inhibition of c-terminal GFP-tagged human ABCG2 expressed in MDCK2 cells preincubated for 30 mins before Hoechst 33342 addition by Hoechst 33342 accumulation assay. It counts as cell-based. A digest of the protocol:
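MDCK II cells transfected with human ABCG2 fused C-terminally to GFP, washed in Krebs-HEPES buffer pH 7.0; ~30,000 cells/well, compound 30 min at 37 °C. 6 µM Hoechst 33342 solution added, fluorescence (ex 355/em 460 nm) every 60 s to 120 min. Final methanol ≤5%, DMSO ≤0.1%.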

The nature of series [2]: Intrinsic cytotoxicity against MDCK2 cells over-expressing human ABCG2 incubated for 72 hrs by MTT assay. It counts as ADME, cell-based, Canis lupus familiaris, MDCK-II. The note with it: dog. A digest of the protocol: (§1)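 MDCK II cells incubated 72 h with compound dilutions, then MTT added; viability from formazan formation. […] Methanol (≤1.8%) and DMSO (≤1%) vehicle tested alone.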

Series [3] in a line: Intrinsic cytotoxicity against parental MDCK2 cells incubated for 72 hrs by MTT assay. It counts as cell-based, Canis lupus familiaris, MDCK-II. The conditions noted are these: dog. The method in brief:
as §1

For series [4], the system named is ABCG2. Briefly: Therapeutic index, ratio of GI50 for intrinsic cytotoxicity against MDCK2 cells over-expressing human ABCG2 top IC50 for inhibition of c-terminal GFP-tagged human ABCG2 expressed in MDCK2 cells. It counts as toxicity, cell-based. The conditions noted are these: dog, read-out: RatioGI50. The method in brief:
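Ratio of MTT GI50 (72 h, MDCK II) to IC50 from the Hoechst 33342 accumulation assay.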

The next series concerns the target ABCC1 (Homo sapiens, UniProt P33527). Briefly: Inhibition of ABCC1 in human H69AR cells at 10 uM preincubated for 30 mins before calcein AM addition by calcein AM assay relative to CsA. It counts as cell-based. The note with it: probe calcein AM. A digest of the protocol: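 H69AR cells (ABCC1-overexpressing) washed in Krebs-HEPES buffer pH 7.0; ~30,000 cells/well preincubated with compound 30 min at 37 °C, 5% CO2. Then 1.25 µM calcein AM solution added, fluorescence at ex 485/em 520 nm every 60 s for 60 min at 37 °C. Screened at 10 µM; activity expressed relative to cyclosporine A.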

Series [5] concerns the target T1, Broad substrate specificity ATP-binding cassette transporter ABCG2. Put plainly: Inhibition of c-terminal GFP-tagged human ABCG2 expressed in MDCK2 cells preincubated for 30 mins before Pheophorbide A addition by Pheophorbide A assay. It counts as cell-based.
The target in series [6] is ATP-dependent translocase ABCB1 (Homo sapiens, UniProt P08183). Briefly: Inhibition of ABCB1 in human A2780adr cells preincubated for 30 mins before calcein AM addition by calcein AM assay. It counts as cell-based. The method in brief: (§2)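 A2780adr cells (ABCB1-overexpressing, doxorubicin-selected one passage every 10 passages) washed three times in Krebs-HEPES buffer pH 7.0; ~30,000 cells/well with compound dilutions, 30 min at 37 °C, 5% CO2. Calcein AM added (1.25 µM solution), fluorescence (ex 485/em 520 nm) read every 60 s for 60 min at 37 °C. Single-point screen at 10 µM relative to cyclosporine A; IC50 from full curves.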

The target of another series is ABCB1 (Homo sapiens, UniProt P08183). Put plainly: Inhibition of ABCB1 in human A2780adr cells at 10 uM preincubated for 30 mins before calcein AM addition by calcein AM assay relative to CsA. It counts as cell-based. The note with it: probe calcein AM. A digest of the protocol:
as §2

The test system of series [7] is ABCG2. Put plainly: Therapeutic index, ratio of GI50 for intrinsic cytotoxicity against MDCK2 cells over-expressing human ABCG2 top IC50 for inhibition of c-terminal GFP-tagged human ABCG2 expressed in MDCK2 cells relative to Ko143. It counts as toxicity, cell-based. The conditions noted are these: dog, read-out: TI.

ABCB1, sequence (P08183 whole entry): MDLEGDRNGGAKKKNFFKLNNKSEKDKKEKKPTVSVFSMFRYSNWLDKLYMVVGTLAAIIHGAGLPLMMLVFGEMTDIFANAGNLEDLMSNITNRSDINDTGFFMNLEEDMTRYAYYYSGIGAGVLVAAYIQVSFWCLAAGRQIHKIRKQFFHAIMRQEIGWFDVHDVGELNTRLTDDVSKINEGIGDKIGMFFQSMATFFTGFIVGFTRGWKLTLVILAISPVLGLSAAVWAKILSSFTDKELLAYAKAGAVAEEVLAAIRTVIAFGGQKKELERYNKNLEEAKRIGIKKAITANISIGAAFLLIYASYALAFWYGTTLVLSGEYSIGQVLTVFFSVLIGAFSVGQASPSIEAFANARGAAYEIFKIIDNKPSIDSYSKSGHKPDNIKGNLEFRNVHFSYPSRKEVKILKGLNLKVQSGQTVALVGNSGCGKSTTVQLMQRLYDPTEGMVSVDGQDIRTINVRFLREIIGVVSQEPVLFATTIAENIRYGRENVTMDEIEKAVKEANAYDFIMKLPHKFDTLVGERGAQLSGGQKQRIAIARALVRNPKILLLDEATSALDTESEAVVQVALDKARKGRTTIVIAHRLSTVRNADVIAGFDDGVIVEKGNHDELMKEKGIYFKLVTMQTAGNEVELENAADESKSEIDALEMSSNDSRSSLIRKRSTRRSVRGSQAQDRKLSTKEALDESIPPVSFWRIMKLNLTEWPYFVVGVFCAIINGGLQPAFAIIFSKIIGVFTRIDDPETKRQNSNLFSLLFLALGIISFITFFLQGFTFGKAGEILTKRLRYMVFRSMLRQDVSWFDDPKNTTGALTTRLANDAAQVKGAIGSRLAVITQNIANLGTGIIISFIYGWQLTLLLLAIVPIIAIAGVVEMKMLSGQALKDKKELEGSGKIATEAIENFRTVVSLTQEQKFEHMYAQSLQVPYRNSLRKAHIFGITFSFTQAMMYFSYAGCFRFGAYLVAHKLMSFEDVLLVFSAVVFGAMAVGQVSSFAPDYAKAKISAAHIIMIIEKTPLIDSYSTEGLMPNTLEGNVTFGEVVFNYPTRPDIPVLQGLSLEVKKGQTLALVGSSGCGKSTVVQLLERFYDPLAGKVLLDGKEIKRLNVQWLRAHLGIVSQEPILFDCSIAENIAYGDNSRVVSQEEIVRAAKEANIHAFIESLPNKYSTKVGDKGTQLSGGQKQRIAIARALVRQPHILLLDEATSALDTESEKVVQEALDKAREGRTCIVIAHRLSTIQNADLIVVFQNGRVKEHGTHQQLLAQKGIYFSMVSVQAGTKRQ
ATP-dependent translocase ABCB1, sequence (P08183 whole entry): as above
ABCC1, sequence (P33527 whole entry): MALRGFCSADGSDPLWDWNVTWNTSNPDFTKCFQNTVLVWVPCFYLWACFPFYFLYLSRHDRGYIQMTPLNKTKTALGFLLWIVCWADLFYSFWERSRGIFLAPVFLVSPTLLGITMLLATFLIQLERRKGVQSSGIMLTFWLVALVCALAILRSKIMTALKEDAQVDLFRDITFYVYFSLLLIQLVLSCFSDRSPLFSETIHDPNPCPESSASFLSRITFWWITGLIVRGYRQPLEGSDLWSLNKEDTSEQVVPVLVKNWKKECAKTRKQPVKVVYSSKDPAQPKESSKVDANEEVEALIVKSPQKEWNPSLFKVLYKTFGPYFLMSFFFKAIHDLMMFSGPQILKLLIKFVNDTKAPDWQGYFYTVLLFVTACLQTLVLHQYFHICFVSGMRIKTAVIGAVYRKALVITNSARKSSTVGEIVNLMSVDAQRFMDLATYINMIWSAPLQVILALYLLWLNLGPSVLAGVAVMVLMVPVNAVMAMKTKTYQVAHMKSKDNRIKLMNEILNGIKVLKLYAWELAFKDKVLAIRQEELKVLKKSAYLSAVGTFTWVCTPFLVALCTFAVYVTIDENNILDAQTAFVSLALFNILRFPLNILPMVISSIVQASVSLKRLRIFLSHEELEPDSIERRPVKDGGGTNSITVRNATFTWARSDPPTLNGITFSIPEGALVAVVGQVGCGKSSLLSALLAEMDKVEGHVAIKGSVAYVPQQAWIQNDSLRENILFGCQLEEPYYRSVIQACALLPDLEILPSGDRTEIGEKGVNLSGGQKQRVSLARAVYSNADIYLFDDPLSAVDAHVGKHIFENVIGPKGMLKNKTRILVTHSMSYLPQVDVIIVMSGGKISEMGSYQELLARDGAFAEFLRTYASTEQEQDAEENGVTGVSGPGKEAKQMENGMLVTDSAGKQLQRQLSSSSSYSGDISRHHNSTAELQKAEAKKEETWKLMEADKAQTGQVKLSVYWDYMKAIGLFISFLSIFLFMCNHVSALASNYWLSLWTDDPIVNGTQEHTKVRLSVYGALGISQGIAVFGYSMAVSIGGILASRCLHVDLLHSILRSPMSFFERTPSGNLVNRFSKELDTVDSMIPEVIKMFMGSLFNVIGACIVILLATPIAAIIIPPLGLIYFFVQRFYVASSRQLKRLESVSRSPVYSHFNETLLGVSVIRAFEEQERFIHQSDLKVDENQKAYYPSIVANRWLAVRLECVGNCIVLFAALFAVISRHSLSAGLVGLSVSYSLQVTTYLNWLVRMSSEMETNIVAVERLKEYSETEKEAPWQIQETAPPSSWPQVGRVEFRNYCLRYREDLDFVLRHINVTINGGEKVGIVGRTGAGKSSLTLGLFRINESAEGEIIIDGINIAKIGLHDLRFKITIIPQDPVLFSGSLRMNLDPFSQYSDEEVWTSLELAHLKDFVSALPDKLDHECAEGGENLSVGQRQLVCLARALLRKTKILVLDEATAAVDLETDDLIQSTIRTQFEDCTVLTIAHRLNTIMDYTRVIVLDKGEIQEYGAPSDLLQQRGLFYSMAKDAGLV

With `Clc1ccc(Nc2nc(-c3ccccc3)nc3ccccc23)cc1`, the IC50 in series [1] came to 830 nM. For the same compound, the GI50 at 72 h in series [2] was found to be 6750 nM; in [3], 14800 nM. Besides, the selectivity ratio in the series with ABCG2 [4] was determined as 8.13.

Consider `COC(=O)c1ccc(Nc2nc(-c3ccccc3)nc3ccccc23)cc1`, for which the 50% inhibitory concentration (IC50) in [1] was 944 nM. Further, at ABCC1, the inhibition at 10 µM was > 25%.

For the compound `CC(=O)Nc1cccc(Nc2nc(-c3ccccc3)nc3ccccc23)c1`, the IC50 was found to be 278 nM in series [1] and 224 nM in series [5]. The GI50 at 72 h in [2] came out at 12900 nM; in [3] it was 30900 nM. In addition, the selectivity ratio with ABCG2 [4] was 46.4.

With `Oc1ccc(Nc2nc(-c3ccccc3)nc3ccccc23)cc1`, the IC50 in series [1] amounted to 204 nM; in [5], 304 nM. Also, the GI50 at 72 h was 12200 nM in series [2] and 26900 nM in [3]. Moreover, in the series with ABCG2 [4], the selectivity ratio is 59.8.

As to `Cc1cccc(Nc2nc(-c3ccccc3)nc3ccccc23)c1`, the IC50 in series [1] was 1150 nM; in [6] it was 3000 nM. Moreover, the inhibition at 10 µM at ABCB1 was > 25%. Moreover, the 50% growth inhibitory concentration (GI50) at 72 h in series [2] worked out at 12800 nM; in series [3], 24000 nM. The selectivity ratio in the series with ABCG2 [4] is 11.1.

Take `Cc1ccc(Nc2nc(-c3ccccc3)nc3ccccc23)cc1`: the IC50 in [1] amounted to 1480 nM.

Turning to `O=C(O)c1ccc(Nc2nc(-c3ccccc3)nc3ccccc23)cc1`, the IC50 in [1] came out at 6380 nM. Moreover, the inhibition at 10 µM on ABCC1 is > 25%.

Regarding `COc1ccc(Nc2nc(-c3ccccc3)nc3ccccc23)cc1OC`, the concentration for half-maximal inhibition (IC50) in series [1] is 152 nM; in series [6] it was 1860 nM. For the same compound, the inhibition at 10 µM at ABCB1 was > 25%. Further, the GI50 at 72 h came out at 22500 nM in series [2] and 17000 nM in series [3]. In the series with ABCG2 [4], the selectivity ratio worked out at 148.

As for `O=[N+]([O-])c1cc(Nc2nc(-c3ccccc3)nc3ccccc23)ccc1O`, the IC50 in [1] is 80 nM; in series [5] it was 113 nM. In addition, the GI50 at 72 h in series [2] stood at 52400 nM; in series [3] it was 152000 nM. In addition, the selectivity ratio is 655 in the series with ABCG2 [4] and 13 in the series with ABCG2 [7].

For `Fc1cccc(Nc2nc(-c3ccccc3)nc3ccccc23)c1`, the IC50 in series [1] is 355 nM; in series [5] it was 405 nM. Moreover, the 50% growth inhibitory concentration (GI50) at 72 h was found to be 17200 nM in series [2] and 27500 nM in series [3]. In addition, the selectivity ratio with ABCG2 [4] worked out at 48.5.

Regarding `N#Cc1ccc(Nc2nc(-c3ccccc3)nc3ccccc23)cc1`, the values for the IC50 in series [1] and in series [5] were 69.9 nM and 84.5 nM, respectively. The results for the concentration for 50% growth inhibition (GI50) at 72 h in series [2] and in series [3] were 7960 nM and 16600 nM, respectively. The selectivity ratio in the series on ABCG2 [4] stood at 113.

For `O=C(Nc1ccccc1C(=O)Nc1ccc(CCN2CCc3ccccc3C2)cc1)c1cnc2ccccc2c1`, the IC50 in series [1] was 704 nM; in series [5] it was 741 nM.

Take `CC(=O)Nc1cccc(Nc2cc(-c3ccccc3)nc3ccccc23)c1`: the figures for the IC50 in series [1] and in series [6] were 1630 nM and 660 nM, respectively. Also, the inhibition at 10 µM on ABCB1 and on ABCC1 was > 25% each time.

As to `Ic1cccc(Nc2nc(-c3ccccc3)nc3ccccc23)c1`, the IC50 in series [1] was determined as 791 nM. The GI50 at 72 h turned out to be 4750 nM in series [2] and 16600 nM in series [3].

In [1], `Fc1cccc(Nc2cc(-c3ccccc3)nc3ccccc23)c1` showed an IC50 of 2130 nM.

For the compound `COc1ccc(Nc2nc(-c3ccccc3)nc3ccccc23)cc1F`, the IC50 in series [1] was 872 nM; in [5], 689 nM.

In [1], `CSc1cccc(Nc2nc(-c3ccccc3)nc3ccccc23)c1` displayed an IC50 of 1190 nM. Besides, the inhibition at 10 µM at ABCC1 was > 25%.

On to `C#Cc1cccc(Nc2nc(-c3ccccc3)nc3ccccc23)c1`, for which the IC50 in series [1] was 672 nM; in [5] it was 513 nM.

With `COc1cccc(Nc2cc(-c3ccccc3)nc3ccccc23)c1`, the values for the IC50 in [1] and in [6] were 951 nM and 2780 nM, respectively. The inhibition at 10 µM at ABCB1 is > 25%.

In series [1], `Ic1ccc(Nc2nc(-c3ccccc3)nc3ccccc23)cc1` registered an IC50 of 612 nM. The GI50 at 72 h in series [2] came to 9250 nM; in series [3] it was 8850 nM. Also, the selectivity ratio in the series with ABCG2 [4] amounted to 15.1.

In turn, `CC(C)(C)c1cccc(Nc2nc(-c3ccccc3)nc3ccccc23)c1` had an IC50 in series [1] of 1070 nM.

With `CSc1cccc(Nc2cc(-c3ccccc3)nc3ccccc23)c1`, the IC50 is 1900 nM in series [1] and 1420 nM in series [6]. The inhibition at 10 µM on ABCB1 and at ABCC1 was > 25% throughout.

Take `CC(C)(C)OC(=O)c1ccc(Nc2nc(-c3ccccc3)nc3ccccc23)cc1`: the IC50 in series [1] amounted to 5650 nM.

Compound `Cc1cc(Nc2nc(-c3ccccc3)nc3ccccc23)ccc1I` yielded an IC50 in [1] of 1460 nM.

Turning to `O=S(=O)(F)c1ccc(Nc2nc(-c3ccccc3)nc3ccccc23)cc1`, in series [1], the IC50 is 556 nM.

`N#Cc1ccc(Nc2cc(-c3ccccc3)nc3ccccc23)cc1`: the IC50 in series [1] is 846 nM; in [6], 4740 nM. In addition, the inhibition at 10 µM on ABCB1 was > 25%.

In the case of `COc1cc(Nc2nc(-c3ccccc3)nc3ccccc23)ccc1Br`, the IC50 in series [1] was found to be 289 nM; in series [5], 202 nM.

`Fc1ccc(Nc2nc(-c3ccccc3)nc3ccccc23)cc1` had an IC50 in series [1] of 1060 nM. Moreover, the values for the GI50 at 72 h in series [2] and in series [3] were 29000 nM and 25600 nM, respectively. The selectivity ratio in the series with ABCG2 [4] turned out to be 27.4.

In [1], `CC(C)(C)c1ccc(Nc2nc(-c3ccccc3)nc3ccccc23)cc1` had an IC50 of 1060 nM.

`COc1ccc2c3c([nH]c2c1)[C@H](CC(C)C)N1C(=O)[C@H](CCC(=O)OC(C)(C)C)NC(=O)[C@@H]1C3`: the GI50 at 72 h in [2] amounted to 11100 nM; in series [3], 10900 nM.

The values are drawn from ChEMBL document CHEMBL4425096, “Synthesis and Biological Evaluation of 4-Anilino-quinazolines and -quinolines as Inhibitors of Breast Cancer Resistance Protein (ABCG2)” (J Med Chem, 2016).
